Test results reported in paper PMC12900291 (European journal of medicinal chemistry, 2025).
Where “and” joins values, the source holds several entries; their conditions need not be identical. Identical values can stand only once.

Legend:
SERCA2a [1] = molecular target: T1, SERCA2a (Sus scrofa, UniProt P11607); test: oxalate-based Ca2+-uptake; type: biochemical, porcine; conditions: cardiac SR
Outline: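 Porcine left-ventricular SR vesicles (30 μg/mL) were prepared by differential centrifugation. Buffer: 50 mM MOPS, 100 mM KCl, 30 mg/mL sucrose, 10 mM potassium oxalate, 2 μM Fluo-4, free Ca2+ at pCa 8.0, 6.2 or 5.4, test compound 0.048–50 μM (two-fold series). Incubation 20 min at 22 °C, dark; 5 mM MgATP start; Fluo-4 decrease (ex 485/em 520 nm) tracked 15 min. Basal pCa 8.0 rate subtracted; Hill fit gives EC50 and % effect.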

Intrinsic clearance = type: in vitro ADME, human; conditions: for Thalf: human liver S9 0.5 mg/mL, 1 μM compound, NADPH, 37 °C; for microsomal CLint at 1 μM: human, liver S9 fraction, pH 7.4
SERCA1a = test: NADH-coupled Ca2+-ATPase activity assay in skeletal SR vesicles; type: biochemical, rabbit; conditions: Table 5 vs Table S2
Outline: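 Light SR came from rabbit skeletal white muscle by differential centrifugation and sucrose gradient. NADH-coupled assay: 4 μg/mL SR in 50 mM MOPS pH 7.0, 100 mM KCl, 1 mM EGTA, 0.2 mM NADH, 1 mM PEP, 10 IU/mL PK and LDH, 7 μM A23187, pCa 5.4/6.2/8.0. Test compound (0.048–50 μM) 20 min; 5 mM MgATP start; A340. pCa 8.0 rate subtracted; Hill fit gives EC50 and maximal % effect.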

SERCA2a [2] = molecular target: T1, SERCA2a; test: NADH-coupled enzyme-linked Ca2+-ATPase activity assay in cardiac SR vesicles; type: biochemical, porcine; conditions: for EC50 / Ca2+-ATPase [Ca2+]MAX % effect / Ca2+-ATPase [Ca2+]MID % effect: cardiac SR; for Max increase (%) / Max decrease (%): Ca2+-ATPase activity, mean±SD, n=4-6; for Max increase (%): vs no compound
HEK-293 cells = test: Cell viability; type: cell-based; conditions: read-out: Cell viability IC50, 72 h exposure, MTT
Outline: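 HEK-293.2sus cells were seeded at 9.6 × 10^3 cells/well and given a concentration gradient of test compound for 72 h at 37 °C, 5% CO2. MTT (0.5 mg/mL) was added for 3–4 h, medium removed, formazan dissolved in DMSO (15 min shaking, 21 °C), and A595 read. Cell-free background was subtracted, values taken relative to DMSO controls, and IC50 fitted by nonlinear least squares. n = 3–6.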

[3] = Ca2+-Uptake [Ca2+]MAX EC50 (μM), [Ca2+]MAX (pCa 5.4)
[4] = Ca2+-Uptake [Ca2+]MID EC50 (μM), [Ca2+]MID (pCa 6.2)
[5] = Ca2+-ATPase [Ca2+]MAX EC50 (μM), [Ca2+]MAX (pCa 5.4)
[6] = Ca2+-ATPase [Ca2+]MID EC50 (μM), [Ca2+]MID (pCa 6.2)

T1 sequence (P11607 1-997 isoform P11607-2): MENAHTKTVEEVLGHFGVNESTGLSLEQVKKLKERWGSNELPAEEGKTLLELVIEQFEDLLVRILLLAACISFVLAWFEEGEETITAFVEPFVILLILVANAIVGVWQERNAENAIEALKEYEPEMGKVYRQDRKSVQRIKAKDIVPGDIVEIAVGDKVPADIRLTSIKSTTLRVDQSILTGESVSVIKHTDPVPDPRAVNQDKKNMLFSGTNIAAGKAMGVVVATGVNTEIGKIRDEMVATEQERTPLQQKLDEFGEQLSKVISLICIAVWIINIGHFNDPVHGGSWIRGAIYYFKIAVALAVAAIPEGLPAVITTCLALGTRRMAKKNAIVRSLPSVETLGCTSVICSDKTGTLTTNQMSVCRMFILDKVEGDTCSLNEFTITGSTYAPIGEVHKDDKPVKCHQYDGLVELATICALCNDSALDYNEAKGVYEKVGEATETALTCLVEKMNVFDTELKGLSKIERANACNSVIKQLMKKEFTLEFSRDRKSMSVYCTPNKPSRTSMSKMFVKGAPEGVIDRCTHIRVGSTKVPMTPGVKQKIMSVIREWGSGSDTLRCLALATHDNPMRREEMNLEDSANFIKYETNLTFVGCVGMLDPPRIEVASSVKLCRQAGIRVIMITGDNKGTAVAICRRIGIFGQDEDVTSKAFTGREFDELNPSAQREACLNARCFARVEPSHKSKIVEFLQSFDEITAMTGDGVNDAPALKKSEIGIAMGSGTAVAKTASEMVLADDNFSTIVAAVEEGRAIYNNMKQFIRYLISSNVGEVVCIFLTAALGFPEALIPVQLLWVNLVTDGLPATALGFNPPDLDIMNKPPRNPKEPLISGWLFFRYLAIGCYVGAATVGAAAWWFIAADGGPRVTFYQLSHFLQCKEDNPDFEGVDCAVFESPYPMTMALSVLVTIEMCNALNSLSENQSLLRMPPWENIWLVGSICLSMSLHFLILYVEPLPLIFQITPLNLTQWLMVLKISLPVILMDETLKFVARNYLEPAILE

Row | SMILES | EC50 (SERCA2a [1]; [3]) | EC50 (SERCA2a [1]; [4]) | Thalf (Intrinsic clearance) | microsomal CLint at 1 μM (Intrinsic clearance) | EC50 (SERCA2a [2]; [5]) | EC50 (SERCA2a [2]; [6]) | Max increase (%) (SERCA2a [2]; [Ca2+]MAX (pCa 5.4)) | further results
1 | CCN(Cc1ccccc1OC)C(=O)c1cc(C)c(C)s1 [Compound 32, N-Ethyl-N-(2-methoxybenzyl)-4,5-dimethylthiophene-2-carboxamide] | 0.77 ± 0.57 µM | 0.91 ± 0.85 µM | 34.7 min | 37 ± 6.2 µL/min/mg | 6.3 ± 1.8 µM | 4.6 ± 2 µM | 43±6.7% | Ca2+-Uptake [Ca2+]MAX % effect (SERCA2a [1]; [Ca2+]MAX (pCa 5.4)): 13±5.7%; Ca2+-Uptake [Ca2+]MAX EC50 (μM) (SERCA2a [1]; [Ca2+]MAX (pCa 5.4)): decreased; Ca2+-Uptake [Ca2+]MID % effect (SERCA2a [1]; [Ca2+]MID (pCa 6.2)): 6.0±1.6%; selectivity for SERCA2a relative to SERCA1a, higher efficacy, ATPase activity (SERCA1a; [Ca2+]MAX): at least 8 fold; Ca2+-ATPase [Ca2+]MAX % effect (SERCA2a [2]; [Ca2+]MAX (pCa 5.4)): 43±6.7%; Ca2+-ATPase [Ca2+]MID % effect (SERCA2a [2]; [Ca2+]MID (pCa 6.2)): 24±6.0%
2 | CCCN(Cc1ccccc1OC)C(=O)c1ccc(Br)c(Br)c1 [Compound 23, 3,4-Dibromo-N-(2-methoxybenzyl)-N-propylbenzamide] | > 50 µM | 9.2 ± 1.5 µM | 15.3 min | 79 ± 19 µL/min/mg | 0.9 ± 0.38 µM | 15.3 ± 4.1 µM | 28±8.1% | Max decrease (%) (SERCA2a [2]; [Ca2+]MAX (pCa 5.4)): 28±9.0%; Ca2+-ATPase [Ca2+]MAX % effect (SERCA2a [2]; [Ca2+]MAX (pCa 5.4)): 28±8.1%
3 | CCCN(Cc1ccccc1OC)C(=O)c1cccc(Cl)c1 [Compound 16, 3-Chloro-N-(2-methoxybenzyl)-N-propylbenzamide] | – | – | – | – | – | – | 61±9.4% | –
4 | COc1ccccc1CN(CCCF)C(=O)c1cc(C)c(C)s1 [Compound 39, N-(3-Fluoropropyl)-N-(2-methoxybenzyl)-4,5-dimethylthiophene-2-carboxamide] | – | – | – | – | – | – | 22% and 22±8.6% | –
5 | Cc1ccc2cccc(NC(=O)c3ccc(OC(C)C)cc3)c2n1 [CDN1163, reference compound] | – | – | – | – | – | – | – | IC50 (HEK-293 cells): 63 µM
6 | CCCCN(Cc1ccccc1OC)C(=O)c1cc(C)c(C)s1 [Compound 33, N-Butyl-N-(2-methoxybenzyl)-4,5-dimethylthiophene-2-carboxamide] | 1.1 ± 0.35 µM | 0.63 ± 0.21 µM | 16.6 min | 83 ± 4.2 µL/min/mg | 4 ± 0.8 µM | 3 ± 1 µM | 72% and 72±8.5% | Ca2+-Uptake [Ca2+]MAX % effect (SERCA2a [1]; [Ca2+]MAX (pCa 5.4)): 22±5.6%; Ca2+-Uptake [Ca2+]MAX EC50 (μM) (SERCA2a [1]; [Ca2+]MAX (pCa 5.4)): unchanged; Ca2+-Uptake [Ca2+]MID % effect (SERCA2a [1]; [Ca2+]MID (pCa 6.2)): 15±7.0%; Ca2+-ATPase [Ca2+]MAX % effect (SERCA2a [2]; [Ca2+]MAX (pCa 5.4)): 72±8.5%; Ca2+-ATPase [Ca2+]MID % effect (SERCA2a [2]; [Ca2+]MID (pCa 6.2)): 23±6.0%
7 | CCCN(Cc1ccccc1OC)C(=O)c1cc2c(s1)CCCC2 [Compound 8, N-(2-Methoxybenzyl)-N-propyl-4,5,6,7-tetrahydrobenzo[b]thiophene-2-carboxamide] | 1.1 ± 0.45 µM | > 50 µM | 20.1 min | 73 ± 9.3 µL/min/mg | 3.3 ± 0.5 µM | 3.6 ± 2.8 µM | 45% and 45±10% | Ca2+-Uptake [Ca2+]MAX % effect (SERCA2a [1]; [Ca2+]MAX (pCa 5.4)): 8.8±2.3%; Ca2+-Uptake [Ca2+]MAX EC50 (μM) (SERCA2a [1]; [Ca2+]MAX (pCa 5.4)): unchanged; IC50 (HEK-293 cells): 29 ± 18 µM
8 | CCCN(Cc1ccccc1OC)C(=O)c1ccnc(Br)c1 [Compound 29, 2-Bromo-N-(2-methoxybenzyl)-N-propylisonicotinamide] | – | – | – | – | – | – | 21±4.9% | –
9 | CCCN(Cc1ccccc1OC)C(=O)c1cc2ccccc2s1 [Compound 7, N-(2-Methoxybenzyl)-N-propylbenzo[b]thiophene-2-carboxamide] | – | – | – | – | – | – | 76% and 76±19% | –
10 | CCCN(Cc1ccccc1OC)C(=O)c1ccccc1C [Compound 9, N-(2-Methoxybenzyl)-2-methyl-N-propylbenzamide] | – | – | – | – | – | – | 28±10% | –
11 | CCCN(Cc1ccccc1OC)C(=O)c1ccccc1Cl [Compound 15, 2-Chloro-N-(2-methoxybenzyl)-N-propylbenzamide] | – | – | – | – | – | – | 35±10% | –
12 | CCN(Cc1ccccc1OC)C(=O)c1cccc(Br)c1 [Compound 51, 3-Bromo-N-ethyl-N-(2-methoxybenzyl)benzamide] | – | – | – | – | – | – | 46±6.3% | –
13 | CCCN(Cc1ccccc1OC)C(=O)c1scc(C)c1C [Compound 2, N-(2-Methoxybenzyl)-3,4-dimethyl-N-propylthiophene-2-carboxamide] | – | – | – | – | – | – | 47±7.1% | –
14 | CCCN(Cc1ccccc1)C(=O)c1cc(C)c(C)s1 [Compound 44, N-Benzyl-4,5-dimethyl-N-propylthiophene-2-carboxamide] | – | – | – | – | – | – | abolished activity | –
15 | CCCN(Cc1ccccc1OC)C(=O)c1cc(F)cc(Br)c1 [Compound 26, 3-Bromo-5-fluoro-N-(2-methoxybenzyl)-N-propylbenzamide] | 0.54 ± 0.3 µM | > 50 µM | 62.4 min | 22 ± 1.1 µL/min/mg | 2.2 ± 0.27 µM | 2.1 ± 0.88 µM | 33±6.5% | Ca2+-Uptake [Ca2+]MAX EC50 (μM) (SERCA2a [1]; [Ca2+]MAX (pCa 5.4)): decreased
16 | CCCN(Cc1ccccc1OC)C(=O)c1cccc(C(F)(F)F)c1 [Compound 21, N-(2-Methoxybenzyl)-N-propyl-3-(trifluoromethyl)benzamide] | 1.5 ± 0.33 µM | 1 ± 0.86 µM | 10.3 min | 133 ± 11 µL/min/mg | 5.1 ± 2.1 µM | 5.3 ± 1.3 µM | 40±14% | Ca2+-Uptake [Ca2+]MAX % effect (SERCA2a [1]; [Ca2+]MAX (pCa 5.4)): 15±5.9%; Ca2+-Uptake [Ca2+]MAX EC50 (μM) (SERCA2a [1]; [Ca2+]MAX (pCa 5.4)): increased; Ca2+-Uptake [Ca2+]MID % effect (SERCA2a [1]; [Ca2+]MID (pCa 6.2)): 7.0±3.7%; IC50 (HEK-293 cells): 31 ± 16 µM; selectivity for SERCA1a (vs SERCA2a), ATPase activity (SERCA1a; [Ca2+]MID): at least 8 fold; Ca2+-ATPase [Ca2+]MAX % effect (SERCA2a [2]; [Ca2+]MAX (pCa 5.4)): 40±14%; Ca2+-ATPase [Ca2+]MID % effect (SERCA2a [2]; [Ca2+]MID (pCa 6.2)): 25±7.4%
17 | COc1ccccc1CN(C(=O)c1cc(C)c(C)s1)C(C)C [Compound 34, N-Isopropyl-N-(2-methoxybenzyl)-4,5-dimethylthiophene-2-carboxamide] | – | – | – | – | – | – | 43±7.9% | –
18 | CCCN(Cc1ccccc1OC)C(=O)c1ccc(C)cc1 [Compound 11, N-(2-Methoxybenzyl)-4-methyl-N-propylbenzamide] | – | – | – | – | – | – | 61±7.0% | –
19 | COc1cccc2c1CN(C(=O)c1cc(C)c(C)s1)CC2 [Compound 42, (4,5-diMethylthiophen-2-yl)(8-methoxy-3,4-dihydroisoquinolin-2(1H)-yl)methanone] | – | – | – | – | – | – | 22% and 22±6.4% | –
20 | COc1ccccc1CN(CCO)C(=O)c1cc(C)c(C)s1 [Compound 36, N-(2-Hydroxyethyl)-N-(2-methoxybenzyl)-4,5-dimethylthiophene-2-carboxamide] | – | – | – | – | – | – | abolished | –
21 | CCCN(Cc1ccccc1OC)C(=O)c1cncc(Br)c1 [Compound 28, 5-Bromo-N-(2-methoxybenzyl)-N-propylnicotinamide] | – | – | – | – | – | – | 28±5.7% | –
22 | CCCN(Cc1ccccc1OC)C(=O)c1cccc(Br)c1 [Compound 22, 3-Bromo-N-(2-methoxybenzyl)-N-propylbenzamide] | 0.36 ± 0.14 µM | 12.4 ± 8.4 µM | 23.8 min | 56 ± 9 µL/min/mg | 1.5 ± 0.31 µM | 1.4 ± 0.8 µM | 46±5.5% | Ca2+-Uptake [Ca2+]MAX % effect (SERCA2a [1]; [Ca2+]MAX (pCa 5.4)): 11±3.8%; Ca2+-Uptake [Ca2+]MAX EC50 (μM) (SERCA2a [1]; [Ca2+]MAX (pCa 5.4)): decreased
23 | CCCN(Cc1ccccc1OC)C(=O)c1cccc(Br)c1F [Compound 24, 3-Bromo-2-fluoro-N-(2-methoxybenzyl)-N-propylbenzamide] | 1.4 ± 0.65 µM | 0.83 ± 0.3 µM | 51.3 min | 25 ± 4 µL/min/mg | 3.4 ± 0.29 µM | 3.3 ± 1.9 µM | 48±4.6% | Ca2+-Uptake [Ca2+]MAX % effect (SERCA2a [1]; [Ca2+]MAX (pCa 5.4)): 12±3.0%; Ca2+-Uptake [Ca2+]MID % effect (SERCA2a [1]; [Ca2+]MID (pCa 6.2)): 8.5±3.3%; Ca2+-ATPase [Ca2+]MAX % effect (SERCA2a [2]; [Ca2+]MAX (pCa 5.4)): 48±4.6%; Ca2+-ATPase [Ca2+]MID % effect (SERCA2a [2]; [Ca2+]MID (pCa 6.2)): 25±5.6%
24 | COc1ccccc1CN(CCC(F)(F)F)C(=O)c1cc(C)c(C)s1 [Compound 41, N-(2-Methoxybenzyl)-4,5-dimethyl-N-(3,3,3-trifluoropropyl)thiophene-2-carboxamide] | – | – | – | – | – | – | 75% and 75±8.6% | –
25 | CCN(Cc1ccccc1OC)C(=O)c1cc(F)c(C)c(Br)c1 [Compound 54, 3-Bromo-N-ethyl-5-fluoro-N-(2-methoxybenzyl)-4-methylbenzamide] | – | – | – | – | – | – | – | Max decrease (%) (SERCA2a [2]; [Ca2+]MAX (pCa 5.4)): −70±3.4%; inhibition at 50 µM (SERCA2a [2]; read-out: inhibition of Ca2+-ATPase activity): 70%
